Results collected from several papers.
Target: Calcium/calmodulin-dependent protein kinase type 1D (CAMK1D, Homo sapiens, UniProt Q8IU85)

O=C(NCCCN1CCOCC1)c1ccc(Nc2ncc(Cl)c(-c3ccc(Cl)s3)n2)cc1
remaining binding (binding, competition with immobilised ligand; 1 µM): 44%

CCc1ccccc1C(=O)Nc1n[nH]c2c(C)c(F)c(C3C(C#N)=C(C)N(C)C(C)=C3C#N)cc12
remaining binding (cell-free assay, competition with immobilised ligand; 1 µM): 87%

Nc1ncc2c(n1)-c1c([nH]c3ccc(C#CC4CC4)cc13)CCCC2
remaining binding (binding, competition with immobilised ligand; 1 µM): 100%

CNC(=O)c1ccc(Nc2ncc(C(F)(F)F)c(NCc3nccnc3N(C)S(C)(=O)=O)n2)cc1
remaining binding (cell-free assay, competition with immobilised ligand; 0.1 µM): 100%

N[C@H]1CCN(c2nccc(-c3cnn4ncccc34)n2)C1
remaining binding (binding; 1 µM): 91%

O=C(NCCCN1CCOCC1)c1ccc(Nc2nccc(-c3cc4ccccc4s3)n2)cc1
remaining binding (binding, competition with immobilised ligand; 1 µM): 48%

O=C(NS(=O)(=O)c1ccc(NCC2CCOCC2)c([N+](=O)[O-])c1)c1ccc(N2CCN(Cc3ccc(C(F)(F)F)cc3-c3ccc(Cl)cc3)CC2)cc1Oc1cnc2[nH]ccc2c1
remaining binding (cell-free assay, competition with immobilised ligand; 1 µM): 92%

C[C@H]1CCN(c2nccc(-c3cnn4ncccc34)n2)C1
remaining binding (binding; 1 µM): 95%

COc1cnc(Nc2cccc(S(N)(=O)=O)c2)nc1N1CCN(c2ccccc2)C(=O)C1
remaining binding (binding, competition with immobilised ligand; 1 µM): 99%

O=C(NCC1CCOCC1)c1n[nH]cc1NC(=O)c1c(F)cccc1F
remaining binding (binding, competition with immobilised ligand; 1 µM): 96%

CC1CCCN1c1nccc(-c2cnn3ncccc23)n1 (stereo not shown)
remaining binding (binding; 1 µM): 100%

CNC(=O)Nc1ccc2c(c1)[C@@]1(CC2)OC(=O)N(CC(=O)N(Cc2ccc(F)cc2)[C@@H](C)C(F)(F)F)C1=O
remaining binding (cell-free assay, competition with immobilised ligand; 1 µM): 100%

FC(F)(F)Oc1cccc(-c2cnc3ccc(-c4ccncc4)nn23)c1
remaining binding (cell-free assay, competition with immobilised ligand; 5 µM): 67%

CCN1CCN(Cc2ccc(C(=O)Nc3ccc(C)c(Oc4ccc5c(c4)CC(=O)N5)c3)cc2C(F)(F)F)CC1
remaining binding (binding, competition with immobilised ligand; 1 µM): 52%

O=C(N1CCS(=O)(=O)CC1)N1C[C@H](c2ccc(OC(F)(F)F)cc2)C[C@H](c2nc(C3CC3)no2)C1
remaining binding (cell-free assay, competition with immobilised ligand; 1 µM): 91%

C[C@@H](c1ccc(-n2cnc3c(N)ncnc32)cc1)N1CCc2nn(C)c(Cc3ccccc3)c2C1=O
remaining binding (binding, competition with immobilised ligand; 0.1 µM): 95%

COc1ccnn2ncc(-c3ccnc(N(C)C)n3)c12
remaining binding (binding; 1 µM): 100%

C=CC(=O)N1CCC(C(=O)NCC(=O)N2CCN(c3nc(-c4cnc(N)nc4C(F)F)nc(N4CCOCC4)n3)CC2)CC1
remaining binding (binding, competition with immobilised ligand; 1 µM): 100%

F[C@@H]1CCN(c2nccc(-c3cnn4ncccc34)n2)C1
remaining binding (binding; 1 µM): 100%

Cc1nc(C2CCN(C(=O)c3ccc(OC(F)(F)F)cc3N)CC2)c2ncc(N3CCN(C)CC3)cc2n1
remaining binding (cell-free assay, competition with immobilised ligand; 1 µM): 100%

Cc1cnn2ncc(-c3ccnc(N(C)C)n3)c2c1
remaining binding (binding; 1 µM): 100%

O=C(c1ccc(Nc2ncc(Cl)c(-c3ccc(Cl)s3)n2)cc1)N1CCC(N2CCCC2)CC1
remaining binding (binding, competition with immobilised ligand; 1 µM): 22%
